According to ChEMBL document CHEMBL1145749, “Inhibition of human immunodeficiency virus reverse transcriptase by synadenol triphosphate and its E-isomer” (J Med Chem, 2003):
Activity calls are given as the source filed them. The rule behind the calls is not given here.

Columns and labels:
[1] = Ratio of inhibitory activity of compound to that of substrate activity of dATP against RT M184V enzyme was determined
Procedure, shortened: (§1)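 Recombinant HIV-1 RT (wild-type, M184V or M184I) was expressed in E. coli JM109 with 1 mM IPTG for 5 h, then purified on Q and SP columns to >90% purity. Assay used MS2 RNA/22A DNA primer in 50 mM Tris-HCl pH 7.8, 6 mM MgCl2, 150 mM KCl and 0.01% Triton X-100. Synthesis was distributive, with [3H]dATP as the only nucleotide, at 37 °C. Timed aliquots were spotted on DE81 and counted by scintillation. Ki came from the abscissa intercept of the Lineweaver–Burk replot. Ratio was Ki over dATP Km.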

[2] = Ratio of inhibitory activity of compound to that of substrate activity of dATP against RT M184I enzyme was determined; procedure, shortened: as §1
[3] = Ratio of inhibitory activity of compound to that of substrate activity of dATP against RT wt enzyme was determined; procedure, shortened: as §1
[4] = system: Nc1ncnc2c1ncn2[C@H]1C[C@H](O)[C@@H](COP(=O)(O)OP(=O)(O)OP(=O)(O)O)O1; test: Substrate Activity against HIV-1 reverse transcriptase (RT M184I)
Procedure, shortened: (§2)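 Purified recombinant HIV-1 RT M184V or M184I was assayed on MS2 RNA/22A primer at 37 °C (pH 7.8 Tris, 6 mM MgCl2, 150 mM KCl, 0.01% Triton X-100) with [3H]dATP as the only nucleotide substrate. Aliquots were taken 4–5 times onto DE81 filters and counted by scintillation. Km was taken from the Lineweaver–Burk plot without inhibitor.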

[5] = system: Human immunodeficiency virus 1; test: Antiviral selectivity against HIV-1 virus; Significant activity; type: functional, organism-based
[6] = system: Human immunodeficiency virus 1; test: Antiviral selectivity against HIV-1 virus; exhibited wide range selectivity; type: functional, organism-based
[7] = system: Human betaherpesvirus 5; test: Antiviral selectivity against HCMV virus; exhibited wide range selectivity; type: functional, organism-based
[8] = system: Human gammaherpesvirus 4; test: Antiviral selectivity against EB virus; exhibited wide range selectivity; type: functional, organism-based
[9] = system: Human alphaherpesvirus 3; test: Antiviral selectivity against varicella zoster virus; exhibited wide range selectivity; type: functional, organism-based
[10] = system: Nc1ncnc2c1ncn2[C@H]1C[C@H](O)[C@@H](COP(=O)(O)OP(=O)(O)OP(=O)(O)O)O1; test: Substrate Activity against HIV-1 reverse transcriptase (RT M184V); procedure, shortened: as §2
[11] = system: Human immunodeficiency virus 1; test: Antiviral selectivity against HIV-1 virus; Inactive; type: functional, organism-based
[12] = system: Human gammaherpesvirus 4; test: Antiviral selectivity against […]; Inactive; type: functional, organism-based
[13] = system: Human alphaherpesvirus 3; test: Antiviral selectivity against varicella zoster virus; Inactive; type: functional, organism-based
[14] = system: Human betaherpesvirus 5; test: Antiviral selectivity against HCMV virus; Inactive; type: functional, organism-based

Nc1ncnc2c1ncn2/C=C1/CC1COP(=O)(O)OP(=O)(O)OP(=O)(O)O (stereo not given)
Ki/Km [1]: 4.5
Ki/Km [2]: 6.3
Ki/Km [3]: 0.8

Nc1ncnc2c1ncn2/C=C1\CC1COP(=O)(O)OP(=O)(O)OP(=O)(O)O (stereo not given)
Ki/Km [1]: 137
Ki/Km [2]: 187
Ki/Km [3]: 25

Human immunodeficiency virus type 1 reverse transcriptase (Human immunodeficiency virus 1), Q72547 M184I
Km [4]: 0.38 µM

COC(=O)C(C)NP(=O)(OCC1C/C1=C\n1cnc2c(N)ncnc21)Oc1ccccc1 (stereo not given)
Anti-HIV activity [5]: Significant activity

Nc1ncnc2c1ncn2/C=C1/CC1CO (stereo not given)
Antiviral selectivity [6]: exhibited wide range selectivity
Antiviral selectivity [7]: exhibited wide range selectivity
Antiviral selectivity [8]: exhibited wide range selectivity
Antiviral selectivity [9]: exhibited wide range selectivity

Human immunodeficiency virus type 1 reverse transcriptase (Human immunodeficiency virus 1), Q72547 M184V
Km [10]: 0.38 µM

Nc1ncnc2c1ncn2[C@H]1CC[C@@H](COP(=O)(O)OP(=O)(O)OP(=O)(O)O)O1
Ki/Km [1]: 1.3
Ki/Km [2]: 3.2
Ki/Km [3]: 1.2

Nc1ncnc2c1ncn2/C=C1\CC1CO (stereo not given)
IA [11]: inactive
IA [12]: inactive
IA [13]: inactive
IA [14]: inactive
